Converted amounts (≈) assume the structure as drawn.

The record followed here is ChEMBL document CHEMBL4368897, “Using 2-aminobenzimidazole derivatives to inhibit Mycobacterium smegmatis biofilm formation” (Medchemcomm, 2019).

Data set [1] deals with Mycolicibacterium smegmatis. The data set can be described thus: Antimicrobial activity against Mycobacterium smegmatis str. MC2 155 ATCC 700084 assessed as inhibition of planktonic bacteria growth incubated for 48 hrs by broth microdilution method. Format: organism-based. Put shortly: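 48 h preculture in 7H9 (ADC, 0.5% Tween 80) used to inoculate fresh 7H9 at 5 × 10^5 CFU mL-1 (OD600 0.006). Compounds added from 100 mM DMSO-d6 stocks and twofold serially diluted. Incubated stationary at 37 °C for 48 h, then 6 h more with alamarBlue. MIC = lowest concentration without visible growth. Duplicate, at least two separate runs.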
A general note: Dilution methods test growth across graded concentrations, often in twofold steps.

The subject of data set [2] is Mycolicibacterium smegmatis. As to the kind of experiment: Antibiofilm activity against Mycobacterium smegmatis str. MC2 155 ATCC 700084 assessed as inhibition of biofilm formation incubated for 48 hrs by crystal violet reporter assay. Format: functional, organism-based. The note with it: for IC50: Mycolicibacterium smegmatis, MC2 155 ATCC 700084, 48 h. Summed up: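 48 h culture subcultured to 0.01 in M9 minimal salts medium containing compound. Incubated in PVC plates, stationary, 37 °C, 48 hr. Wells washed with water, stained 30 min with 0.1% crystal violet, and eluted with 95% ethanol for 10 min. OD540 read; % inhibition taken versus untreated wells. Duplicate wells, at least two separate runs.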
Background: A reporter such as luciferase makes a cellular process visible.

Data set [3] concerns Mycolicibacterium smegmatis. As to the kind of experiment: Potentiation of cefotaxime-induced antimicrobial activity against Mycobacterium smegmatis str. MC2 155 ATCC 700084 assessed as fold reduction in cefotaxime MIC at 20 uM incubated for 48 hrs by broth microdilution method. In kind it is functional.
Data set [4] concerns Mycolicibacterium smegmatis. As to the kind of experiment: Potentiation of ampicillin-induced antimicrobial activity against Mycobacterium smegmatis str. MC2 155 ATCC 700084 assessed as fold reduction in ampicillin MIC at 20 uM incubated for 48 hrs by broth microdilution method. Format: functional.

As usually defined, the IC50 is the concentration that gives 50% inhibition. For the molecule `CCCCCc1ccc(C(=O)Nc2ccc3c(c2)nc(N)n3CCc2ccc(OC)cc2)cc1`, the MIC in data set [1] was 120 µM (≈ 54.8 µg/mL). Moreover, the IC50 in data set [2] amounted to 8.8 µM.
The corresponding values for `CCCCCc1ccc(C(=O)Nc2ccc3c(c2)nc(N)n3CCCC)cc1` are above 200 µM and 22.4 µM.
For `CCCCCc1ccc(C(=O)Nc2ccc3c(c2)nc(N)n3CCCc2ccc(OC)cc2)cc1`, the figures for the “fold change (FC)” value in data set [3] and in data set [4] were 16 and 4, respectively. For the same molecule, in data set [1], the MIC was 100 µM (≈ 47.1 µg/mL). For the same molecule, the IC50 in data set [2] is 4.3 µM.
With `CCCCCc1ccc(C(=O)Nc2ccc3c(c2)nc(N)n3CCCCc2ccccc2)cc1`, in data set [1], the MIC stood at 100 µM (≈ 45.5 µg/mL). In addition, the half-maximal inhibitory concentration (IC50) in data set [2] turned out to be 4.3 µM.
For the molecule `CCCCCc1ccc(C(=O)Nc2ccc3c(c2)nc(N)n3CCCc2ccc(F)cc2)cc1`, the “fold change (FC)” value in data set [3] came to 64; in data set [4], 4. Further, the MIC in data set [1] was determined as 120 µM (≈ 55 µg/mL). Moreover, in data set [2], the IC50 is 3.6 µM.
As to `CCCCCc1ccc(C(=O)Nc2ccc3[nH]c(N)nc3c2)cc1`, in data set [1], the MIC came to 150 µM (≈ 48.4 µg/mL). Besides, in data set [2], the IC50 worked out at 13.6 µM.
For `CCCCCc1ccc(C(=O)Nc2ccc3c(c2)nc(N)n3Cc2ccc(OC)cc2)cc1` the same measures were above 200 µM and 12.5 µM.
On to `CCCCCc1ccc(C(=O)Nc2ccc3c(c2)nc(N)n3CCCc2ccc(Cl)cc2)cc1`, for which the results for the “fold change (FC)” value in data set [3] and in data set [4] were 8 and 4, respectively. Moreover, the MIC in data set [1] was 120 µM (≈ 57 µg/mL). Also, in data set [2], the IC50 worked out at 6.4 µM.
As for `CCCCCc1ccc(C(=O)Nc2ccc3c(c2)nc(N)n3CCCc2cccc(Br)c2)cc1`, the MIC in data set [1] was 100 µM (≈ 51.9 µg/mL). In addition, the IC50 in data set [2] turned out to be 9.2 µM.
The corresponding values for `CCCCCc1ccc(C(=O)Nc2ccc3c(c2)nc(N)n3CCc2cccc(OC)c2)cc1` are 200 µM (≈ 91.3 µg/mL) and 12.5 µM.
With `CCCCCc1ccc(C(=O)Nc2ccc3c(c2)nc(N)n3CCCc2ccc(Br)cc2)cc1`, the “fold change (FC)” value stood at 16 in data set [3] and 4 in data set [4]. Besides, the MIC in data set [1] worked out at 100 µM (≈ 51.9 µg/mL). Moreover, the IC50 in data set [2] is 6.2 µM.
As to `CCCCCCCCCn1c(N)nc2cc(NC(=O)c3ccc(CCCCC)cc3)ccc21`, the MIC in data set [1] worked out at 200 µM (≈ 89.7 µg/mL). The IC50 in data set [2] is 23.2 µM.
For `CCCCCc1ccc(C(=O)Nc2ccc3c(c2)nc(N)n3CCc2ccccc2OC)cc1` the same measures were 120 µM (≈ 54.8 µg/mL) and 11.3 µM.
As to `CCCCCc1ccc(C(=O)Nc2ccc3c(c2)nc(N)n3Cc2ccccc2)cc1`, the MIC in data set [1] came to 100 µM (≈ 41.3 µg/mL). Besides, in data set [2], the IC50 was found to be 12.2 µM.
The corresponding values for `CCCCCc1ccc(C(=O)Nc2ccc3c(c2)nc(N)n3CCc2ccccc2)cc1` are 100 µM (≈ 42.7 µg/mL) and 5.4 µM.
For the molecule `Nc1nc2cc(NC(=O)Nc3ccc(Cl)c(Cl)c3)ccc2n1CCCc1ccccc1`, the “fold change (FC)” value in data set [3] and in data set [4] was 2 throughout. Also, the MIC in data set [1] stood at 100 µM (≈ 45.4 µg/mL). Also, in data set [2], the half-maximal inhibitory concentration (IC50) stood at 2.6 µM.
For `CCCCCCn1c(N)nc2cc(NC(=O)c3ccc(CCCCC)cc3)ccc21`, the MIC in data set [1] was above 200 µM. Moreover, the IC50 in data set [2] worked out at 25.6 µM.
For `CCCCCc1ccc(C(=O)Nc2ccc3c(c2)nc(N)n3CCCc2ccccc2Br)cc1`, the MIC in data set [1] came out at 120 µM (≈ 62.3 µg/mL). Also, the IC50 in data set [2] was determined as 10.5 µM.
The corresponding values for `Nc1nc2cc(C(=O)Nc3ccc(Cl)c(Cl)c3)ccc2n1CCCc1ccccc1` are 200 µM (≈ 87.9 µg/mL) and 8.6 µM.
The corresponding values for `Nc1nc2cc(NC(=O)c3cc(Cl)cc(Cl)c3)ccc2n1CCCc1ccccc1` are 200 µM (≈ 87.9 µg/mL) and 9.4 µM.
On to `CCCCCc1ccc(C(=O)Nc2ccc3c(c2)nc(N)n3CCCc2ccccc2)cc1`, for which the “fold change (FC)” value in data set [3] stood at 128; in data set [4] it was 16. Also, the MIC in data set [1] was found to be 60 µM (≈ 26.4 µg/mL). Besides, the MBIC50 in data set [2] was 8 µM. In data set [2], the IC50 was found to be 3.5 µM.
Consider `Nc1nc2cc(NC(=O)c3ccc(Cl)c(Cl)c3)ccc2n1CCCc1ccccc1`, for which the MIC in data set [1] was 200 µM (≈ 87.9 µg/mL). Moreover, the IC50 in data set [2] came to 8.8 µM.
